Test results: ChEMBL document CHEMBL4330056, “Synthesis and Cytotoxic and Antiviral Profiling of Pyrrolo- and Furo-Fused 7-Deazapurine Ribonucleosides” (J Med Chem, 2018)
Calls of active or inactive are those of the source. The rule behind the calls is not given here.

Experiments:
K562 = test: Antiproliferative activity against human K562 cells after 3 days by MTS assay; format: functional, cell-based; settings: K562, 72 h
CCRF-CEM [1] = test: Induction of cell cycle arrest in human CCRF-CEM cells assessed as accumulation at G2/M phase at 5 times IC50 concentration after 24 hrs by propidium iodide-staining based flow cytometry (reference value: 19.22%); format: functional
CCRF-CEM [2] = test: Inhibition of RNA synthesis in human CCRF-CEM cells assessed as RNA synthesis level at IC50 concentration after 24 hrs by BrU incorporation assay (reference value: 49.89%); format: functional; parameters: scale not given: the % may be the effect or the level left
[3] = Metabolic stability in human liver microsomes assessed as compound remaining at 5 umol/L after 15 mins relative to control; format: ADME, Microsome; settings: read-out: Stability
Outline: (§1)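 Human microsomal fraction; percent compound remaining over time.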

CCRF-CEM [4] = test: Induction of cell cycle arrest in human CCRF-CEM cells assessed as accumulation at subG1 phase at 5 times IC50 concentration after 24 hrs by propidium iodide-staining based flow cytometry (reference value: 3.45%); format: functional
[5] = Stability in human plasma assessed as compound remaining at 3.3 umol/L after 120 mins by RF-MS analysis relative to control; format: ADME, cell-free; settings: read-out: Stability
Human orthopneumovirus = test: Antiviral activity against Human respiratory syncytial virus A2 infected in Hep2 cells assessed as reduction in virus-induced cytopathic effect incubated for 4 days by CellTiter-Glo viability reagent based assay; format: functional, organism-based
CCRF-CEM [6] = test: Antiproliferative activity against human CCRF-CEM cells after 3 days by MTS assay; format: functional, cell-based; settings: 72 h
[7] = Chemical stability of the compound assessed as compound remaining after 120 mins relative to control; format: physicochemical; settings: read-out: Stability
HCT-116 [8] = test: Antiproliferative activity against human HCT116 cells after 3 days by MTS assay; format: functional, cell-based; settings: HCT-116, 72 h
Hepatitis C virus = test: Antiviral activity against Hepatitis C virus genotype 1b infected in human Huh-luc replicon cells after 3 days by luciferase assay; format: functional, organism-based, Hepacivirus hominis; settings: subtype 1b, 72 h
CCRF-CEM [9] = test: Inhibition of DNA synthesis in human CCRF-CEM cells assessed as DNA synthesis level at IC50 concentration after 24 hrs by BrdU incorporation assay (reference value: 43.39%); format: functional; parameters: scale not given: the % may be the effect or the level left
CCRF-CEM [10] = test: Inhibition of mitosis in human CCRF-CEM cells assessed Ser10 H3 phosphorylation positive cells at 5 times IC50 concentration after 24 hrs by flow cytometry relative to total cell population (reference value: 1.36%); format: functional; parameters: scale not given: the % may be the effect or the level left
[11] = Chemical stability of the compound assessed as compound remaining after 15 mins relative to control; format: physicochemical; settings: read-out: Stability
HepG2 = test: Antiproliferative activity against human HepG2 cells after 72 hrs by XTT assay; format: functional, cell-based; settings: HepG2, 72 h
CCRF-CEM [12] = test: Induction of cell cycle arrest in human CCRF-CEM cells assessed as accumulation at S phase at 5 times IC50 concentration after 24 hrs by propidium iodide-staining based flow cytometry (reference value: 41.08%); format: functional
BJ = test: Antiproliferative activity against human BJ cells after 3 days by MTS assay; settings: 72 h
CCRF-CEM [13] = test: Induction of cell cycle arrest in human CCRF-CEM cells assessed as accumulation at G0/G1 phase at IC50 concentration after 24 hrs by propidium iodide-staining based flow cytometry (reference value: 39.70%); format: functional
HL-60 = test: Antiproliferative activity against human HL60 cells after 72 hrs by XTT assay; format: functional, cell-based; settings: HL-60, 72 h
CCRF-CEM [14] = test: Inhibition of RNA synthesis in human CCRF-CEM cells assessed as RNA synthesis level at 5 times IC50 concentration after 24 hrs by BrU incorporation assay (reference value: 49.89%); format: functional; parameters: scale not given: the % may be the effect or the level left
[15] = Stability in human plasma assessed as compound remaining at 3.3 umol/L after 30 mins by RF-MS analysis relative to control; format: ADME, cell-free; settings: read-out: Stability
[16] = Antiproliferative activity against human CEM-DNR-bulk cells after 3 days by MTS assay; settings: 72 h
U2OS = test: Antiproliferative activity against human U2OS cells after 3 days by MTS assay; format: functional, cell-based; settings: 72 h
[17] = Stability in human plasma assessed as compound remaining at 3.3 umol/L after 60 mins by RF-MS analysis relative to control; format: ADME, cell-free; settings: read-out: Stability
[18] = Cytotoxicity against human Hep2 cells assessed as reduction in cell viability after 3 days by CellTiter-Glo assay; format: cell-based; settings: HEp-2 cells
HCT-116 [19] = test: Antiproliferative activity against p53 gene knocked out human HCT116 cells after 3 days by MTS assay; format: functional, cell-based; settings: HCT-116, 72 h
Influenza A virus = test: Antiviral activity against Influenza A virus (A/Mexico/4108/2009(H1N1)) infected in MDCK cells assessed as inhibited virus-induced cytopathic effect incubated for 2 days by XTT assay; format: functional, organism-based
dengue virus type 2 = test: Antiviral activity against Dengue virus 2 Thailand/16681/84 infected in African green monkey Vero cells assessed as inhibition of virus replication incubated for 3 days by fluorescence microscopy; format: functional, organism-based
[20] = Metabolic stability in human liver microsomes assessed as compound remaining at 5 umol/L after 30 mins relative to control; format: ADME, Microsome; settings: read-out: Stability; outline: as §1
CCRF-CEM [21] = test: Induction of cell cycle arrest in human CCRF-CEM cells assessed as accumulation at S phase at IC50 concentration after 24 hrs by propidium iodide-staining based flow cytometry (reference value: 41.08%); format: functional
[22] = Stability in human plasma assessed as compound remaining at 3.3 umol/L after 15 mins by RF-MS analysis relative to control; format: ADME, cell-free; settings: read-out: Stability
CCRF-CEM [23] = test: Induction of cell cycle arrest in human CCRF-CEM cells assessed as accumulation at subG1 phase at IC50 concentration after 24 hrs by propidium iodide-staining based flow cytometry (reference value: 3.45%); format: functional
[24] = Antiproliferative activity against human K562-TAX cells after 3 days by MTS assay; format: functional, cell-based; settings: 72 h
Adenosine kinase = Adenosine kinase (Homo sapiens, UniProt P55263); test: Inhibition of recombinant human ADK using [3H]-adenosine as substrate after 20 mins by TLC scanner-based analysis relative to control
Sequence of Adenosine kinase (P55263 whole entry): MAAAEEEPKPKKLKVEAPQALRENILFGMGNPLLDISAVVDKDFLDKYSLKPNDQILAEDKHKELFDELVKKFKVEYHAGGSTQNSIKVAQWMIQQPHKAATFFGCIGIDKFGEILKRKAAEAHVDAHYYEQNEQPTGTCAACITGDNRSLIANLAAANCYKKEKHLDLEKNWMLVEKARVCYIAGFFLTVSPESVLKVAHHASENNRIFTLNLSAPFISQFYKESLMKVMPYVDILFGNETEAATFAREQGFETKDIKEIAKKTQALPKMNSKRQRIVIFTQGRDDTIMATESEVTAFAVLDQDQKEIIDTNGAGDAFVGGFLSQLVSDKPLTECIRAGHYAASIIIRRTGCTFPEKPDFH
Outline: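 ADK inhibition: 50 μM adenosine substrate with 10 μM test compound and 97 ng enzyme, 20 min at 37 °C.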

Coxsackievirus B3 = test: Antiviral activity against Human coxsackie B3 Nancy infected in human HeLa cells assessed as inhibited virus-induced cytopathic effect incubated for 2 days by XTT assay; format: functional, organism-based
[25] = Metabolic stability in human liver microsomes assessed as compound remaining at 5 umol/L after 60 mins relative to control; format: ADME, Microsome; settings: read-out: Stability; outline: as §1
CCRF-CEM [26] = test: Inhibition of mitosis in human CCRF-CEM cells assessed Ser10 H3 phosphorylation positive cells at IC50 concentration after 24 hrs by flow cytometry relative to total cell population (reference value: 1.36%); format: functional; parameters: scale not given: the % may be the effect or the level left
[27] = Protein binding in human plasma; format: ADME, cell-free; settings: read-out: PPB (converted)
CCRF-CEM [28] = test: Induction of cell cycle arrest in human CCRF-CEM cells assessed as accumulation at G2/M phase at IC50 concentration after 24 hrs by propidium iodide-staining based flow cytometry (reference value: 19.22%); format: functional
MRC5 = test: Antiproliferative activity against human MRC5 cells after 3 days by MTS assay; settings: MRC5, 72 h
[29] = Chemical stability of the compound assessed as compound remaining after 30 mins relative to control; format: physicochemical; settings: read-out: Stability
[30] = Effective permeability of the compound at 20 umol/L by PAMPA; format: ADME; settings: 20 µM

CSc1ncnc2c1c1occc1n2[C@@H]1O[C@H](CO)[C@@H](O)[C@H]1O
IC50 (K562): 270 nM | Activity (CCRF-CEM [1]): 13.3% | Activity (CCRF-CEM [2]): 0.39% | remaining at 0.25 h, 5 µM [3]: 100% | Activity (CCRF-CEM [4]): 14.06% | remaining at 2 h, 3.3 µM [5]: 96% | Activity (Human orthopneumovirus): inactive | IC50 (CCRF-CEM [6]): 140 nM | remaining at 2 h [7]: 96% | IC50 (HCT-116 [8]): 220 nM | EC50 (Hepatitis C virus): 280 nM | Activity (CCRF-CEM [9]): 39.68% | Activity (CCRF-CEM [10]): 0.9% | remaining at 0.25 h [11]: 99% | IC50 (HepG2): 2010 nM | Activity (CCRF-CEM [12]): 53.55% | IC50 (BJ): 490 nM | Activity (CCRF-CEM [13]): 44.43% | IC50 (HL-60): 290 nM | Activity (CCRF-CEM [14]): 6.55% | remaining at 0.5 h, 3.3 µM [15]: 99% | IC50 [16]: 5570 nM | IC50 (U2OS): 340 nM | remaining at 1 h, 3.3 µM [17]: 98% | CC50 at 72 h [18]: > 44400 nM | IC50 (HCT-116 [19]): 210 nM | Activity (Influenza A virus): inactive | Activity (dengue virus type 2): inactive | remaining at 0.5 h, 5 µM [20]: 99% | Activity (CCRF-CEM [21]): 38.26% | remaining at 0.25 h, 3.3 µM [22]: 99% | Activity (CCRF-CEM [23]): 6.52% | IC50 [24]: 2700 nM | IC50 (Adenosine kinase): > 10000 nM | Activity (Coxsackievirus B3): inactive | remaining at 1 h, 5 µM [25]: 98% | Activity (CCRF-CEM [26]): 1.26% | fraction unbound [27]: 0.16 | Activity (CCRF-CEM [28]): 17.31% | IC50 (MRC5): 9370 nM | remaining at 0.5 h [29]: 99% | log(permeability) [30]: -5.99

Cc1ncnc2c1c1c(ccn1C)n2[C@@H]1O[C@H](CO)[C@@H](O)[C@H]1O
IC50 (K562): 400 nM | Activity (CCRF-CEM [1]): 13.14% | Activity (CCRF-CEM [2]): 53.62% | remaining at 0.25 h, 5 µM [3]: 99% | Activity (CCRF-CEM [4]): 10.99% | remaining at 2 h, 3.3 µM [5]: 79% | Activity (Human orthopneumovirus): inactive | IC50 (CCRF-CEM [6]): 210 nM | remaining at 2 h [7]: 91% | IC50 (HCT-116 [8]): 330 nM | EC50 (Hepatitis C virus): 190 nM | Activity (CCRF-CEM [9]): 48.49% | Activity (CCRF-CEM [10]): 0.9% | remaining at 0.25 h [11]: 98% | IC50 (HepG2): 1130 nM | Activity (CCRF-CEM [12]): 52.19% | IC50 (BJ): 3910 nM | Activity (CCRF-CEM [13]): 31.75% | IC50 (HL-60): 1510 nM | Activity (CCRF-CEM [14]): 35.91% | remaining at 0.5 h, 3.3 µM [15]: 83% | IC50 [16]: > 50000 nM | IC50 (U2OS): 610 nM | remaining at 1 h, 3.3 µM [17]: 81% | CC50 at 72 h [18]: > 44400 nM | IC50 (HCT-116 [19]): 330 nM | Activity (Influenza A virus): inactive | Activity (dengue virus type 2): inactive | remaining at 0.5 h, 5 µM [20]: 98% | Activity (CCRF-CEM [21]): 51.03% | remaining at 0.25 h, 3.3 µM [22]: 98% | Activity (CCRF-CEM [23]): 5.1% | IC50 [24]: > 50000 nM | IC50 (Adenosine kinase): > 10000 nM | Activity (Coxsackievirus B3): inactive | remaining at 1 h, 5 µM [25]: 97% | Activity (CCRF-CEM [26]): 1.06% | fraction unbound [27]: 0.71 | Activity (CCRF-CEM [28]): 17.22% | IC50 (MRC5): 50000 nM | remaining at 0.5 h [29]: 97% | log(permeability) [30]: -6.87
